Assay results from publication PMC3328401 (Journal of Medicinal Chemistry, 2012).

Columns and labels:
[1] = system: U-87 MG glioblastoma cells; test: Clonogenic survival; assay type: cell-based, human; details: U-87, after eight weeks in culture
[2] = system: OVCAR-3 cells; test: Concentration-dependent uptake; assay type: cell-based, human; details: OVCAR-3, 3 h exposure, estimated
[3] = system: LS 174T cells; test: Concentration-dependent uptake; assay type: cell-based, human; details: 3 h exposure, estimated
[4] = Chemical hydrolysis of cycloSal phosphate triesters in phosphate buffer; assay type: physicochemical; details: phosphate buffer 50 mM, pH 7.3, 37°C, ~15% acetonitrile
[5] = system: OVCAR-3 cells; test: Uptake kinetics; assay type: cell-based, human
Outline: (§1)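 Cells were plated at 2×10⁵/well in 6-well plates in 3 mL growth medium: OVCAR-3 in RPMI-1640 with 20% FBS, LS 174T in EMEM with 10% FBS. After 24 h, radiolabeled compound (~13.6–46.9 kBq/mL) was added at staggered times, up to 360 min, in triplicate. Medium was gamma-counted for radioactive concentration. Cells were washed twice with ice-cold PBS, trypsinized and gamma-counted for cell-associated activity.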

[6] = system: LS 174T cells; test: Uptake kinetics; assay type: cell-based, human
[7] = system: U-87 MG cells; test: Subcellular distribution and DNA retention of 125I; assay type: cell-based, human
Outline: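 U-87 MG cells (~1×10⁶ per T75, EMEM with 10% FBS) were grown 24 h, then given radiolabeled compound for 1 h. They were processed immediately or after 24 h in fresh nonradioactive medium. Pellets (1,000 rpm, 4°C, 15 min) were fractionated with nuclear/cytoplasmic extraction reagents into cytoplasm, soluble nuclear and DNA fractions, which were gamma-counted. DNA-bound ¹²⁵I was also measured after genomic-tip DNA isolation. Longer exposures of 40–144 h were also run.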

[8] = Lipophilicity, shake-tube method n-octanol/phosphate buffered saline; assay type: physicochemical; details: n-octanol / phosphate buffered saline 10 mM, pH 6.8
[9] = system: OVCAR-3 cells; test: Subcellular distribution of 125I-labeled reagents; assay type: cell-based, human; details: for ^125I in cytoplasm, 24 hours / ^125I in nucleus, 24 hours: 1 h incubation then 24 h in fresh nonradioactive medium; for ^125I in cytoplasm, 1 hour / ^125I in nucleus, 1 hour: 1 h incubation, 55.5 kBq/mL
Outline: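 OVCAR-3 cells were kept in RPMI-1640 with insulin, 2 mM L-glutamine and 20% FBS and expanded as intraperitoneal xenografts in athymic nude mice. Cells in six T150 flasks attached overnight, then were exposed 1 h to ¹²⁵I compound (55.5 kBq/mL). Three flasks were processed immediately and three after 24 h in fresh medium. Cells were trypsinized, counted, fractionated into nuclear/cytoplasmic compartments and gamma-counted.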

[10] = system: LS 174T colorectal adenocarcinoma cells; test: Clonogenic survival and cell-retained 125I; assay type: cell-based, human; details: 4 h, 185 kBq/mL
Outline: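 LS 174T cells (2×10⁶ per T75) attached ~18 h, then exposed 4 h at 37°C to radiolabeled compound (185 kBq) or to nonradioactive medium for controls. Cells were washed, trypsinized and counted for viability. 1 mL of a 1×10⁶ cells/mL suspension was gamma-counted for cell-associated ¹²⁵I. Cells were plated in duplicate T25 flasks at 1,000, 500 and 100 cells/flask. Methanol-fixed colonies were scored after three weeks. Surviving fraction is treated/control colonies.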

[11] = molecular target: human BChE (Homo sapiens, UniProt P06276); test: Gel electrophoresis/autoradiography of radioactive compounds with BChE; assay type: binding; details: BChE 0.02 U or increasing activities, 30 min
Outline: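 Radioactive compounds with human BChE were run on native and nonreducing SDS-PAGE gels at constant 150 V or 190 V for 1 h. Gels were exposed to autoradiography film at −80°C for 1–48 h, depending on applied radioactivity. Native gels were stained for BChE activity with 1 mM butyrylthiocholine iodide as substrate (Karnovsky–Roots method).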

[12] = system: LS 174T and OVCAR-3 cancer cell lines; test: Uptake kinetics, cell-associated activity after 3 h; assay type: cell-based, human; details: after 3 h incubation
Outline: as §1

[13] = after intratumor injections; cited from earlier work
[14] = intravenously administered; cited from earlier work

Chain of human BChE (P06276 29-602): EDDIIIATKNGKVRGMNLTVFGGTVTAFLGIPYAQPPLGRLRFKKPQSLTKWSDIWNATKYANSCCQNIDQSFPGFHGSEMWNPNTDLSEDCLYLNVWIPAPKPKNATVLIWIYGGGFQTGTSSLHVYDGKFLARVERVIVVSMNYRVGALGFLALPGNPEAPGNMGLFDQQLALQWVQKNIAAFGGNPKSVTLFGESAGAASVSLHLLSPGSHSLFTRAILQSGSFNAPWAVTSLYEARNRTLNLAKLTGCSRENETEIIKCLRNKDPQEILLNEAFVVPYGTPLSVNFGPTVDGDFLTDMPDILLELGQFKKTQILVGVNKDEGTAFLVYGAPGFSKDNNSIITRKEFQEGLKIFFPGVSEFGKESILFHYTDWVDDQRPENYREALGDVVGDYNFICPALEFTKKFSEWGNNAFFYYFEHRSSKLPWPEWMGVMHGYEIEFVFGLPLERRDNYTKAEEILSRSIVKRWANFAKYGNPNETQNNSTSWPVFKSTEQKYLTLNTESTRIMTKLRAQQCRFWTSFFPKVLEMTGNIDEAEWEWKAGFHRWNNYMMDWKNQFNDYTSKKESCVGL

O=c1[nH]c(=O)n([C@H]2C[C@H](O)[C@@H](COP3(=O)OCc4ccccc4O3)O2)cc1[125I] (some centres unmarked) [6b-fast, 5-[^125I]-Iodo-5′-O-cycloSaligenyl-2′-deoxyuridine Monophosphate]
colony formation [1]: failed to produce any colonies | Bmax [2]: ~ 7,400 molecules/cell | Bmax [3]: ~ 1,300 molecules/cell | k (rate of hydrolysis) [4]: 0.00225 min⁻¹

O=c1[nH]c(=O)n([C@H]2C[C@H](O)[C@@H](COP3(=O)OCc4ccccc4O3)O2)cc1[125I] (some centres unmarked) [6b-slow, 5-[^125I]-Iodo-5′-O-cycloSaligenyl-2′-deoxyuridine Monophosphate]
colony formation [1]: failed to produce any colonies | Bmax [2]: > 50,000 molecules/cell | uptake ratio of slow to fast diastereomer ([5]; OVCAR-3, after 90 min): ~ 1.7 | uptake rate, slow relative to fast diastereomer ([5]; OVCAR-3, up to 90 min): 6.5 × | uptake ratio of slow to fast diastereomer ([6]; after 90 min): ~ 1.7 | uptake rate, slow relative to fast diastereomer ([6]; up to 90 min): 4.6 × | 125I accumulated in DNA ([7]; U-87, 40-h incubation, 19.6 kBq/mL, genomic tips method): 1.18 (0.11) mBq ^125I/cell | Bmax [3]: ~ 6,800 molecules/cell | Log P [8]: 0.66 (± 0.03) | k (rate of hydrolysis) [4]: 0.00152 min⁻¹ | ^125I in cytoplasm, 24 hours [9]: 6.0 (0.7) cpm/10^3 cells (std dev) | ^125I in nucleus, 24 hours [9]: 31.3 (6.0) cpm/10^3 cells (std dev) | ^125I in cytoplasm, 1 hour [9]: 14.8 (6.8) cpm/10^3 cells (std dev) | ^125I in nucleus, 1 hour [9]: 4.9 (2.5) cpm/10^3 cells (std dev)

Cc1cccc2c1OP(=O)(OC[C@H]1O[C@@H](n3cc([125I])c(=O)[nH]c3=O)C[C@@H]1O)OC2 (some centres unmarked) [7b-fast, 5-[^125I]-Iodo-5′-O-cyclo(3-methylSaligenyl)-2′-deoxyuridine Monophosphate]
125I retained per cell [10]: 0.196 (0.06) mBq ^125I/cell | k (rate of hydrolysis) [4]: 0.000544 min⁻¹

Cc1cccc2c1OP(=O)(OC[C@H]1O[C@@H](n3cc([125I])c(=O)[nH]c3=O)C[C@@H]1O)OC2 (some centres unmarked) [7b-slow, 5-[^125I]-Iodo-5′-O-cyclo(3-methylSaligenyl)-2′-deoxyuridine Monophosphate]
125I retained per cell [10]: 0.566 (0.333) mBq ^125I/cell | surviving fraction [10]: 0.63 (0.22) mBq | cell-associated radioactivity, OVCAR-3 compared to LS 174T [5]: 1.7 × | ratio of slow to fast uptake ([5]; OVCAR-3, after 6 h): 3.5 | ratio of slow to fast uptake ([6]; after 6 h): 3.0 | k (rate of hydrolysis) [4]: 0.000463 min⁻¹ | ^125I in cytoplasm, 24 hours [9]: 1.8 (0.6) cpm/10^3 cells (std dev) | ^125I in nucleus, 24 hours [9]: 29.3 (7.0) cpm/10^3 cells (std dev) | ^125I in cytoplasm, 1 hour [9]: 13.0 (1.3) cpm/10^3 cells (std dev) | ^125I in nucleus, 1 hour [9]: 5.4 (0.4) cpm/10^3 cells (std dev)

CC(C)(C)c1cc(C(C)(C)C)c2c(c1F)COP(=O)(OC[C@H]1O[C@@H](n3cc([125I])c(=O)[nH]c3=O)C[C@@H]1O)O2 (some centres unmarked) [8b-slow, 5-[^125I]-Iodo-5′-O-[cyclo-3,5-di-(tert-butyl)-6-fluoroSaligenyl]-2′-deoxyuridine Monophosphate]
binding to BChE on gel autoradiograph [11]: BChE activity-dependent binding | cell associated activity relative to the corresponding 6b diastereomer [12]: ~ 180 × | cell associated activity relative to the corresponding 7b diastereomer [12]: 35 × | ^125I in cytoplasm, 24 hours [9]: 2.8 (0.7) cpm/10^3 cells (std dev) | ^125I in nucleus, 24 hours [9]: 91.6 (5.7) cpm/10^3 cells (std dev) | ^125I in cytoplasm, 1 hour [9]: 87.3 (7.5) cpm/10^3 cells (std dev) | ^125I in nucleus, 1 hour [9]: 7.8 (0.6) cpm/10^3 cells (std dev)

CC(C)(C)c1cc(C(C)(C)C)c2c(c1F)COP(=O)(OC[C@H]1O[C@@H](n3cc([125I])c(=O)[nH]c3=O)C[C@@H]1F)O2 (some centres unmarked) [24b-slow, 5-[^125I]-Iodo-5′-O-[cyclo-3,5-Di-(tert-butyl)-6-fluoroSaligenyl]-3′-fluoro-2′,3′-dideoxyuridine]
binding to BChE on gel autoradiograph [11]: BChE activity-dependent binding | uptake and retention lower in the cytoplasm, nucleus and DNA ([7]; U-87 MG, 1 h treatment): ~ 20 × | presence in intracellular compartments at 24 h ([7]; U-87 MG, 24 h in fresh medium): practically undetectable | k (rate of hydrolysis) [4]: 0.000224 min⁻¹

O=c1[nH]c(=O)n([C@H]2C[C@H](O)[C@@H](CO)O2)cc1[125I] [^125IUdR, 5-[^125I]Iodo-2′-deoxyuridine]
injected ^125IUdR associated with one gram of tumor [13]: ~ 0.02% | tumor uptake, range [13]: 0.001–0.06 % ID/g | time to destruction in circulation [14]: within a few min
